The results in this text go back to ChEMBL document CHEMBL2057141, “Imidazolopiperazines: lead optimization of the second-generation antimalarial agents” (J Med Chem, 2012).

Data set [1] concerns Plasmodium falciparum. Nature of the data set: Antimalarial activity against Plasmodium falciparum 3D7 after 72 hrs by SYBR green fluorescence assay. Particulars: 3D7, 72 h. It is filed as functional, organism-based. In a few lines: (§1)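 P. falciparum grown in O+ erythrocytes, screened in medium without human serum plus 0.5% Albumax II. Twelve-point half-log dilutions up to 10 μM final. 0.3% parasitemia, 2.5% hematocrit; 72 h at 37 °C under low-oxygen gas. Lysis buffer with SYBR Green added, 24 h at 25 °C, fluorescence read at 485/530 nm.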

Data set [2] deals with Plasmodium falciparum. Description: Antimalarial activity against Plasmodium falciparum W2 after 72 hrs by SYBR green fluorescence assay. It counts as functional, organism-based. The following applies: W2, 72 h. In a few lines:
as §1

Data set [3] is described as follows: Permeability of the compound by PAMPA. It is filed as ADME. The method, boiled down:
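PAMPA in 96-well filter plates. Permeated compound quantified by UV absorbance at 260–290 nm. Reported as percentage absorbed.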

Data set [4] concerns Mus musculus. Nature of the data set: AUC (0 to 24 hrs) in Balb/c mouse at 5 mg/kg, iv. It is filed as ADME, organism-based, Plasma. The following applies: in vivo. On the set-up: time < 24 hr, dose 5 mg/kg, route intravenous. In a few lines: (§2)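 Male Balb/c mice (n = 3 per group). Compound as a 2.5 mg/mL solution in PEG300/D5W 3:1, filtered. Given by lateral tail vein at 5 mg/kg (2 mL/kg) or orally at 20 mg/kg (8 mL/kg). Six serial 50 μL retro-orbital blood samples to 24 h, heparinized plasma. Plasma extracted with acetonitrile:methanol 3:1 with internal standard, LC-MS/MS. Noncompartmental analysis; F = AUCpo×dose_iv/AUCiv×dose_po.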

Data set [5] concerns Mus musculus. Nature of the data set: AUC (0 to 24 hrs) in Balb/c mouse at 20 mg/kg, po. It counts as ADME, organism-based, Plasma. On the set-up: time < 24 hr, dose 20 mg/kg, route oral. The following applies: in vivo. In a few lines:
as §2

Another data set has as its system Plasmodium berghei. Nature of the data set: Antimalarial activity against Plasmodium berghei ANKA expressing GFP infected in po dosed NMRI mouse assessed as reduction of parasite level in blood administered 24 hrs post infection measured after 72 hrs post infection by flow cytometry. It counts as functional.

Consider `CC(C)(N)C(=O)N1CCn2c(nc(-c3ccc(F)cc3)c2Nc2ccc(F)cc2)C1`, for which the half-maximal effective concentration (EC50) came to 20 nM in the data set on Plasmodium falciparum [1] and 25 nM with Plasmodium falciparum [2]. Moreover, in data set [3], the permeability amounted to 81%. Besides, the AUC with Mus musculus [4] was 3.442 µM·h; with Mus musculus [5] it was 17.894 µM·h.

In the case of `CC(C)(N)C(=O)N1CCn2c(nc(-c3ccc(F)cc3)c2Nc2ccc(F)c(F)c2)C1`, the ED99 in the data set on Plasmodium berghei worked out at 26.5 mg/kg.

In the case of `NCC(=O)N1CCn2c(nc(-c3ccc(F)cc3)c2Nc2ccc(F)cc2)C1`, the results for the EC50 in the data set on Plasmodium falciparum [1] and with Plasmodium falciparum [2] were 24 nM and 23 nM, respectively. The same molecule had a permeability in data set [3] of 52%. Further, the AUC amounted to 1.072 µM·h in the data set with Mus musculus [4] and 0.965 µM·h with Mus musculus [5].

Consider `NCC(=O)N1CCn2c(nc(-c3ccc(F)cc3)c2Nc2ccc(F)c(Cl)c2)C1`, for which the concentration for a half-maximal effect (EC50) with Plasmodium falciparum [1] and with Plasmodium falciparum [2] was 4 nM throughout.

For `C[C@H]1c2nc(-c3ccc(F)cc3)c(Nc3ccc(F)c(Cl)c3)n2CCN1C(=O)CN`, the concentration giving a half-maximal response (EC50) was 29 nM in the data set with Plasmodium falciparum [1] and 24 nM in the data set on Plasmodium falciparum [2].

For the molecule `C[C@@H]1c2nc(-c3ccc(F)cc3)c(Nc3ccc(F)c(Cl)c3)n2CCN1C(=O)CN`, the concentration giving a half-maximal response (EC50) was determined as 31 nM with Plasmodium falciparum [1] and 29 nM in the data set on Plasmodium falciparum [2].

For the molecule `CC(C)[C@H]1c2nc(-c3ccc(F)cc3)c(Nc3ccc(F)c(Cl)c3)n2CCN1C(=O)CN`, the 50% effective concentration (EC50) was 343 nM in the data set with Plasmodium falciparum [1] and 470 nM with Plasmodium falciparum [2].

As to `CC(C)[C@@H]1c2nc(-c3ccc(F)cc3)c(Nc3ccc(F)c(Cl)c3)n2CCN1C(=O)CN`, the EC50 amounted to 168 nM in the data set on Plasmodium falciparum [1] and 202 nM in the data set on Plasmodium falciparum [2].

Regarding `CC1(C)c2nc(-c3ccc(F)cc3)c(Nc3ccc(F)c(Cl)c3)n2CCN1C(=O)CN`, the values for the concentration for a half-maximal effect (EC50) in the data set on Plasmodium falciparum [1] and in the data set on Plasmodium falciparum [2] were 27 nM and 24 nM, respectively.

Turning to `Cc1ccc(Nc2c(-c3ccc(F)cc3)nc3n2CCN(C(=O)CN)C3(C)C)cc1`, the 50% effective concentration (EC50) with Plasmodium falciparum [1] is 8 nM; in the data set on Plasmodium falciparum [2] it was 6 nM.
